In brackets after ≈: the same amount, converted by molar mass.

The nature of series [1]: Toxicity in Plasmodium berghei infected ICR mice (Mus musculus) dosed intraperitoneally once daily for 4 days by Thompson test. The following applies: in vivo, ip. It is filed as organism-based.
Series [2] relates to Plasmodium berghei. The series is described as follows: Antimalarial activity against Plasmodium berghei infected ICR mice (Mus musculus) daily oral or subcutaneous dose for 8 days by Thompson test. The following applies: for ED50: Plasmodium berghei, po or sc, 192 h.
In series [3] the test system is Plasmodium falciparum. The series is described as follows: Antiplasmodial activity after 48 hrs against chloroquine-resistant Plasmodium falciparum W2 in human erythrocytes by [3H]hypoxanthine uptake. It is filed as functional, organism-based. The method in brief:
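Chloroquine-resistant W2 P. falciparum grown in RPMI 1640 with 6% human erythrocytes and 10% human serum, under 5% CO2, 5% O2, 90% N2 at 37°C. Sensitivity tested by semi-automated micro-dilution. [3H]hypoxanthine incorporation measured across compound concentrations, and IC50 derived from it.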

Series [4] can be described thus: Therapeutic index, ratio of MTD for Plasmodium berghei infected ICR mice (Mus musculus) to MCD for Plasmodium berghei. The following applies: read-out: TI.

In turn, `O=C(C[C@H]1NCC[C@@H]1O)Cn1cnc2cccnc2c1=O` had an MTD at 96 h in series [1] of 345 mg/kg. For the same molecule, in series [2], the MCD was 3.1 mg/kg and the ED50 was 0.44 mg/kg. Further, half-maximal inhibition in series [3] (IC50) was put at 0.12 ng/mL (≈ 0.416 nM). For the same molecule, the selectivity ratio in series [4] turned out to be 111.

In series [1], `O=C(C[C@H]1NCC[C@@H]1OCc1ccccc1)Cn1cnc2cccc(C(F)(F)F)c2c1=O` returned an MTD at 96 h of 88 mg/kg. In series [2], the MCD was 0.69 mg/kg and the ED50 worked out at 0.12 mg/kg. Besides, in series [3], the IC50 came to 0.19 ng/mL (≈ 0.427 nM). In series [4], the selectivity ratio stood at 128.

In turn, `O=C(C[C@H]1NCC[C@@H]1O)Cn1cnc2ccc(C(F)(F)F)cc2c1=O` had an MTD at 96 h in series [1] of 440 mg/kg. In addition, in series [2], the MCD is 7.9 mg/kg and the 50% effective dose (ED50) turned out to be 1.5 mg/kg. For the same molecule, the IC50 in series [3] stood at 0.28 ng/mL (≈ 0.788 nM). Further, in series [4], the selectivity ratio came out at 56.

On to `CCN(CC)CCCC(C)Nc1ccnc2cc(Cl)ccc12` (stereo not drawn) [CHLOROQUINE], for which, in series [1], the MTD at 96 h was 240 mg/kg. In series [2], this molecule yielded an MCD of 40 mg/kg and a median effective dose (ED50) of 4.5 mg/kg.

As to `O=C(C[C@H]1NCC[C@@H]1O)Cn1cnc2cccc(C(F)(F)F)c2c1=O`, the MTD at 96 h in series [1] is 335 mg/kg. In series [2], the MCD was 4.7 mg/kg and the ED50 came out at 0.74 mg/kg. Further, the IC50 in series [3] was determined as 0.23 ng/mL (≈ 0.647 nM). Moreover, in series [4], the selectivity ratio was found to be 71.

In the case of `O=C(C[C@@H]1NCCC[C@H]1O)Cn1cnc2ccccc2c1=O` [FEBRIFUGINE], in series [1], the MTD at 96 h was found to be 35 mg/kg. In series [2], the MCD was determined as 12 mg/kg and the 50% effective dose (ED50) was 2.3 mg/kg. The molecule also registered an IC50 in series [3] of 0.76 ng/mL (≈ 2.52 nM). Also, the selectivity ratio in series [4] amounted to 3.

`CC(C)(C)c1cccc2ncn(CC(=O)C[C@H]3NCC[C@@H]3O)c(=O)c12` returned an MTD at 96 h in series [1] of 429 mg/kg. Further, in series [2], the MCD was found to be 39 mg/kg and the 50% effect level (ED50) was put at a dose of 8.7 mg/kg. The molecule further registered a half-inhibitory concentration (IC50) in series [3] of 2.9 ng/mL (≈ 8.44 nM). Further, the selectivity ratio in series [4] was found to be 11.

As to `O=C(C[C@H]1NCC[C@@H]1O)Cn1cnc2cccc(F)c2c1=O`, the MTD at 96 h in series [1] worked out at 399 mg/kg. In series [2], the MCD was determined as 7.1 mg/kg and it took a dose of 1 mg/kg to reach the 50% effect level (ED50). Besides, in series [3], the IC50 stood at 0.29 ng/mL (≈ 0.95 nM). In series [4], the selectivity ratio was 56.

As to `CC(C)(C)c1ccc2ncn(CC(=O)C[C@H]3NCC[C@@H]3O)c(=O)c2c1`, the MTD at 96 h in series [1] came out at 504 mg/kg. In series [2], this molecule showed an MCD of 42 mg/kg and a 50% effective dose (ED50) of 10 mg/kg. The molecule further came in with a half-inhibitory concentration (IC50) in series [3] of 3.4 ng/mL (≈ 9.9 nM). Further, the selectivity ratio in series [4] came to 12.

For the molecule `O=C(C[C@H]1NCC[C@@H]1O)Cn1cnc2ccc(F)cc2c1=O`, the MTD at 96 h in series [1] was found to be 425 mg/kg. For the same molecule, in series [2], the MCD came out at 6.8 mg/kg and the median effective dose (ED50) was determined as 1.1 mg/kg. Also, in series [3], the IC50 is 0.26 ng/mL (≈ 0.852 nM). Also, the selectivity ratio in series [4] worked out at 63.

Regarding `COc1ccc2c(=O)n(CC(=O)C[C@H]3NCC[C@@H]3O)cnc2c1`, the MTD at 96 h in series [1] turned out to be 55 mg/kg. For the same molecule, in series [2], the MCD worked out at 5.6 mg/kg and the median effective dose (ED50) worked out at 1.7 mg/kg. Also, the midpoint of inhibition in series [3], the IC50, lay at 0.62 ng/mL (≈ 1.95 nM). Also, the selectivity ratio in series [4] is 10.

In series [1], `O=C(C[C@H]1NCC[C@@H]1O)Cn1cnc2ccc(F)c(F)c2c1=O` yielded an MTD at 96 h of 379 mg/kg. In addition, in series [2], the MCD stood at 8.9 mg/kg and it took a dose of 1.7 mg/kg to reach the 50% effect level (ED50). Further, the midpoint of inhibition in series [3], the IC50, lay at 0.4 ng/mL (≈ 1.24 nM). Also, the selectivity ratio in series [4] was 43.

`O=C(C[C@H]1NCC[C@@H]1O)Cn1cnc2ccccc2c1=O` came in with an MTD at 96 h in series [1] of 144 mg/kg. Moreover, in series [2], the MCD was found to be 8.4 mg/kg and the ED50 came to 1.6 mg/kg. The IC50 in series [3] came out at 0.56 ng/mL (≈ 1.95 nM). The selectivity ratio in series [4] turned out to be 17.

On to `O=C(C[C@H]1NCC[C@@H]1O)Cn1cnc2ncccc2c1=O`, for which, in series [1], the MTD at 96 h amounted to 439 mg/kg. In series [2], this molecule displayed an MCD of 5.9 mg/kg and an ED50 of 1.3 mg/kg. In series [3], this molecule registered a concentration for half-maximal inhibition (IC50) of 0.34 ng/mL (≈ 1.18 nM). Besides, the selectivity ratio in series [4] was 74.

The molecule `COc1cccc2c(=O)n(CC(=O)C[C@H]3NCC[C@@H]3O)cnc12` gave an MTD at 96 h in series [1] of 51 mg/kg. In series [2], the MCD was 4.9 mg/kg and the 50% effect level (ED50) was put at a dose of 1.5 mg/kg. In series [3], this molecule had an IC50 of 0.57 ng/mL (≈ 1.8 nM). Also, in series [4], the selectivity ratio was 10.

For the molecule `O=C(C[C@H]1NCC[C@@H]1O)Cn1cnc2ccncc2c1=O`, the MTD at 96 h in series [1] stood at 310 mg/kg. Moreover, in series [2], the MCD worked out at 2.9 mg/kg and it took a dose of 0.49 mg/kg to reach the 50% effect level (ED50). In series [3], this molecule gave an IC50 of 0.14 ng/mL (≈ 0.486 nM). For the same molecule, in series [4], the selectivity ratio worked out at 107.

For the molecule `O=C(C[C@H]1NCC[C@@H]1O)Cn1cnc2cnccc2c1=O`, the MTD at 96 h in series [1] was determined as 338 mg/kg. Further, in series [2], the MCD stood at 6.6 mg/kg and the ED50 is 1.2 mg/kg. In addition, the IC50 in series [3] came to 0.31 ng/mL (≈ 1.08 nM). Also, the selectivity ratio in series [4] was determined as 51.

Molecule `O=C(C[C@H]1NCC[C@@H]1OCc1ccccc1)Cn1cnc2cccnc2c1=O` had an MTD at 96 h in series [1] of 102 mg/kg. Further, in series [2], the MCD worked out at 0.77 mg/kg and the 50% effect level (ED50) was put at a dose of 0.14 mg/kg. Moreover, half-maximal inhibition in series [3] (IC50) required 0.14 ng/mL (≈ 0.37 nM). In series [4], the selectivity ratio was 132.

As a reminder, the ED50 is the midpoint of the dose-response relation. A high value points to weaker potency. In general, IC50 refers to the concentration that inhibits the measured activity by half. A low value points to inhibition by little substance.

The values above are taken from ChEMBL document CHEMBL1152949, “Synthesis and biological evaluation of febrifugine analogues as potential antimalarial agents” (Bioorg Med Chem, 2009).
